Screening data: PubChem BioAssay, Sanford-Burnham Center for Chemical Genomics
APJ agonist: APJ receptor agonism; CHO-K1 APJ PathHunter beta-arrestin, luminescence; 0% DMSO wells, 100% apelin; activation, % at 20 µM; 330,000 tested, 0.11% active; AID 2520;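 active = activation more than six SD over the plate average, tested at 20 µM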;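 also: 0% = DMSO alone and 100% = apelin-13 at 10 nM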
Target sequence (P35414 whole entry, looked up): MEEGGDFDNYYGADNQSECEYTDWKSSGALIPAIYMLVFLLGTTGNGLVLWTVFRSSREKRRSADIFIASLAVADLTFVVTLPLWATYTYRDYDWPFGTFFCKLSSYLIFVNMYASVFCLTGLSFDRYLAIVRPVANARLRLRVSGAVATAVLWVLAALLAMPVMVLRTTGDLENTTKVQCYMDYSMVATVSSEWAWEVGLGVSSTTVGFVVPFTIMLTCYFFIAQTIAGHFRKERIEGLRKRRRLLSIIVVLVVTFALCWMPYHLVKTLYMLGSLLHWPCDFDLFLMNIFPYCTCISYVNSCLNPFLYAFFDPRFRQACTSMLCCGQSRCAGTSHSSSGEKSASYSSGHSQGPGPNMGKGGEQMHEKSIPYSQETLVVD
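Test system – PathHunter CHO-K1 APJ (AGTRL-1) beta-arrestin reporter cells · Input – 1000 cells/well · Compound – single test compound dose, 20 µM final, 1% DMSO · Times – compound stimulation 90 min at 25 °C, detection 60 min · Technique – beta-gal luminescence · Read-out basis – APJ–arrestin association signal · Control set – negative DMSO alone, positive Apelin-13 at 10 nM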
APJ antagonist: antagonists of human APJ apelin receptor. P35414. CHO-K1 APJ beta-arrestin complementation, luminescence. inhibition, % at 20 µM. 330,000 tested, 0.32% active. AID 2521;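 active = inhibition above about 40% at 20 µM, limit read from the data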;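 also: cells challenged with 10 nM apelin-13 agonist together with compound; plate controls were apelin-13 plus DMSO wells for no effect and DMSO wells lacking apelin-13 for full effect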
CXCR6 block: CXCR6 (human) receptor inhibition | O00574 | CHO-K1 PathHunter CXCR6 beta-arrestin, luminescence | inhibition, % at 20 µM | 360,000 tested, 0.36% active; in the data active = inhibition above about 34%, passing the limit was not always enough;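 also: antagonist mode with CXCL16 agonist at 10 nM final; 0% = 10 nM CXCL16 with DMSO and 100% = unstimulated wells without agonist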
EBI2 antag: antagonists of human EBI2 receptor. EBI2 beta-arrestin recruitment, luminescence, 7a,25-OHC stimulated. inhibition, % at 5 µM. 360,000 tested, 0.81% active; in the data active = inhibition above about 38%;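 also: enzyme fragment complementation signal reports receptor beta-arrestin coupling in cells; 0% = agonist plus DMSO wells and 100% = wells without agonist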
Target sequence (P32249 whole entry, looked up, the tested form may be a part): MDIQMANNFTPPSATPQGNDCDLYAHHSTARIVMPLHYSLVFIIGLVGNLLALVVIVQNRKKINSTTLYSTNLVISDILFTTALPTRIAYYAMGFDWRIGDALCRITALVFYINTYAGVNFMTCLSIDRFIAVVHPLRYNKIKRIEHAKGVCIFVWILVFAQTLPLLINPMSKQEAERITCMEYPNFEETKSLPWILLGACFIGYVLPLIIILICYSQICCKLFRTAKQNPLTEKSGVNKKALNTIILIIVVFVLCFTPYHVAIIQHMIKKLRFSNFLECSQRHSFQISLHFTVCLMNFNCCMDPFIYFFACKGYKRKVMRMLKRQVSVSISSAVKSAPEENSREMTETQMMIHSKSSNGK
CCR6 antag: CCR6 (human) receptor antagonism | AID 493098 | inhibition, % at 20 µM | P51684 | 340,000 tested, 0.49% active | CHO-K1 CCR6 PathHunter beta-arrestin, luminescence, CCL20-stimulated;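 active = compounds whose inhibition of the agonist-driven luminescence signal at 20 µM reaches about 50%, limit read from the data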;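 also: cells stimulated with CCL20 at 14 nM final; plate controls were DMSO with CCL20 for no effect and DMSO without agonist for full effect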
EBI2 antag conf: confirmation of human EBI2 receptor antagonists; shares compounds with EBI2 antag; EBI2 beta-arrestin luminescence, 7a,25-OHC antagonism; inhibition, % at 5 µM; 2,400 tested, 29% active; AID 651997;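 active = inhibition of at least 50%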
EBI2 ag: EBI2 agonism counter-screen; shares compounds with EBI2 antag; EBI2-expressing cells, agonist mode, luminescence, 60 min; 0% vehicle, 100% 7α,25-dihydroxycholesterol control; activation, % at 5 µM; 2,400 tested, under 10 active; AID 652000;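 active = activation of at least 50%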
bGal counter: beta-galactosidase inhibition counter-screen. shares compounds with EBI2 antag. purified beta-galactosidase, luminescent Galacton Star, 15 min. 2,400 tested, 1% active. inhibition, % at 5 µM;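 active = replicate-average signal at least 3 plate SD below neutral wells, shown as high inhibition, flagging enzyme-inhibiting false positives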;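 also: 0% = DMSO wells with enzyme and 100% = wells lacking enzyme; higher means stronger loss of beta-gal luminescence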
* = called active by the depositor; · = no result given. The list is not random: actives were taken first. Their share in the collection is about 1.5%.

SMILES	APJ agonist	APJ antagonist	CXCR6 block	EBI2 antag	CCR6 antag	EBI2 antag conf	EBI2 ag	bGal counter
CCOC(=O)c1cnc2c(cnn2C)c1Oc1ccc(OC)cc1	-4.5	26.2	-4.2	3.7	13.0	·	·	·
COc1ccc(OCC(=O)N2CCN(C(=O)c3cccc4ccccc34)CC2)cc1	-0.2	-1.8	-5.5	69.5*	3.9	37.8	-1.2	-12.9
O=C(c1ccc(Br)cc1)c1cc(-c2ccccn2)c(N2CCOCC2)s1	-2.9	12.7	3.0	36.5*	27.2	39.0	-1.5	-15.7
CN(Cc1ccccn1)C(=O)C1CCC(=O)N(Cc2cccc(C(F)(F)F)c2)C1 (stereo unspecified)	4.3	13.8	6.1	1.7	13.3	·	·	·
CCCCn1nnnc1C(c1cc2ccccc2o1)N1CCCC1 (stereo unspecified)	·	·	3.1	-9.7	·	·	·	·
Cc1ccc(OCC(=O)N2CCN(S(=O)(=O)c3ccccc3[N+](=O)[O-])CC2)cc1	-4.1	-0.3	-9.2	83.7*	3.3	60.4*	0.4	-5.2
O=C(Cn1cnc2c(nnn2Cc2ccccc2)c1=O)Nc1ccc2c(c1)OCCO2	-4.4	26.5	-1.2	-7.5	-4.8	·	·	·
COc1cccc(N(CC(=O)NCC2CCCO2)C(=O)CCC(=O)Nc2nccs2)c1 (stereo unspecified)	8.6	-17.3	-0.8	-4.3	-2.1	·	·	·
Cn1cccc1Cc1nnc(SCC(=O)N2CCCC2)n1CCc1ccccc1	-2.8	-75.1	-2.7	5.8	6.6	·	·	·
Nc1ccccc1NC1=CC(=O)CC(c2ccccc2)C1 (stereo unspecified)	-1.6	9.0	·	·	·	·	·	·
O=C(c1ccc(F)cc1Cl)N(Cc1ccco1)C1CCS(=O)(=O)C1 (stereo unspecified)	-4.6	9.3	-0.2	1.1	4.3	·	·	·
CCOc1ccc(N2CC(C(=O)Nc3ccc(S(=O)(=O)N4CCCCC4)cc3)CC2=O)cc1 (stereo unspecified)	10.8	2.9	-2.1	79.0*	2.3	62.7*	-1.4	-20.6
COc1ccc(N2CCN(C(=O)CSc3ccc(C)cc3)CC2)cc1	-2.5	2.6	3.7	63.6*	5.4	58.4*	0.7	2.9
Cc1ccc(S(=O)(=O)NNC(=O)Nc2ccc([N+](=O)[O-])cc2)c(C)c1	-24.1	19.6	12.1	11.2	40.8	·	·	·
CCc1cc2cc(C(=O)N3CCN(Cc4ccccc4)CC3)sc2s1	-2.7	-1.9	-4.0	96.5*	7.5	85.2*	0.6	5.1
COc1ccc(-c2cn(Cc3cccc(OC)c3)nn2)cc1	-3.5	2.8	-1.5	43.2*	4.6	22.4	1.2	1.8
COc1cc(/C=N/NC(=O)CC#N)ccc1Oc1nc(Cl)ncc1F	-1.2	3.6	10.3	-38.0	0.1	·	·	·
CNC(=O)/C(C#N)=C/c1ccc(-c2nc3ccccc3s2)o1	0.0	5.4	1.1	53.1*	4.6	30.5	-0.6	-10.9
O=C(O)/C=C(\Oc1ccccc1)C1(O)CCCCC1	-3.2	-2.7	-0.8	-6.2	7.0	·	·	·
O=C(O/N=C\c1ccc(N2CCCCC2)c([N+](=O)[O-])c1)c1ccc(Cl)cc1Cl	-3.1	13.1	10.8	51.4*	13.9	13.1	1.1	7.1
Cc1cccc(C)c1-n1nnnc1C1(C)CCC(=O)N1Cc1cccs1 (stereo unspecified)	·	·	-7.0	6.0	·	·	·	·
O=C(/C=C/c1ccc(F)cc1)NCCC1=CCCCC1	-2.9	12.1	-3.9	54.6*	-6.0	44.6	1.7	1.7
Cc1ccc(/C=C/C(=O)N2CCN(S(=O)(=O)/C=C/c3ccccc3)CC2)o1	-2.9	-22.0	4.9	67.5*	6.7	38.4	1.5	5.1
COc1ccc(-c2c(C3=CCCCC3)oc3ccc(-c4ccc5c(c4)OCO5)cc23)cn1	-0.3	-6.6	-2.4	-1.2	4.5	·	·	·
CCC(=O)c1ccc(OCC(O)CN2CCN(C(c3ccccc3)c3ccccc3)CC2)cc1 (stereo unspecified)	-1.6	15.9	10.6	74.8*	0.3	46.3	3.2	3.2
SMILES	APJ agonist	APJ antagonist	CXCR6 block	EBI2 antag	CCR6 antag	EBI2 antag conf	EBI2 ag	bGal counter
CC1(C)CC(Nc2ccc(Nc3ccccc3)cc2)CC(C)(C)N1	·	·	-18.5	5.0	18.5	·	·	·
O=C(CSc1nc2ccc(Nc3nc(N4CCCC4)nc(N4CCCC4)n3)cc2s1)NCc1ccco1	3.3	0.8	-1.5	48.9*	3.9	17.6	-0.8	-10.5
COC(=O)C[C@H]1CC[C@@H](NS(=O)(=O)c2ccccc2)[C@@H](CO)O1	·	·	·	-5.0	·	·	·	·
O=C(COc1ccccc1)Nc1ccc(S(=O)(=O)Nc2ccccn2)cc1	2.2	-6.2	0.4	-6.3	6.9	·	·	·
O=C(c1ccc(Br)cc1)N1CCC(C(=O)N2CCN(c3ccccc3)CC2)CC1	-2.0	10.0	-8.5	79.1*	24.6	38.6	0.3	-11.3
O=C(NCCc1c[nH]c2ccccc12)C1CCN(S(=O)(=O)c2ccccc2)CC1	-1.9	14.6	6.4	37.4	15.1	·	·	·
CCOc1ccc(NC(=O)N2CCC(c3ccc(C)cc3)C2)cc1 (stereo unspecified)	-1.9	32.2	-4.0	80.7*	10.7	55.3*	-0.4	2.6
N#Cc1ccc(OCC(O)CN2CCN(c3ncc(C(F)(F)F)cc3Cl)CC2)cc1 (stereo unspecified)	-4.0	-7.8	-12.3	48.4*	11.6	32.4	-1.2	-16.2
O=c1[nH]nc(CNc2ccc(OC(F)(F)F)cc2)c2ccccc12	-1.1	23.4	-0.2	51.8*	20.8	29.4	-0.8	-7.0
O=c1c2c3nc4ccccc4nc3n(Cc3ccccc3)c2ncn1Cc1ccco1	·	·	27.4	50.9*	20.2	-1.5	-1.0	-12.9
O=C(c1ccc(Br)cc1)N1CCN(Cc2ccccc2)CC1	-0.9	12.2	-3.2	48.0*	3.8	36.3	0.5	5.3
COc1ccc(-c2nc3ccc(C)cn3c2Cc2cccc(Cl)c2)cc1OC	·	·	25.4	32.1	·	·	·	·
CNC(=O)c1sc(SC)cc1-c1ccc(Cl)cc1	1.8	11.2	2.0	50.3*	6.7	37.4	1.5	5.3
CCNc1nc(NC(C)(C)C)nc(N2CCCCC2)n1	-0.9	5.3	1.9	14.3	-6.9	·	·	·
Cc1c(N2C(=O)/C(=C\c3ccccc3O)SC2=S)c(=O)n(-c2ccccc2)n1C	-1.0	2.6	26.3	3.1	18.0	·	·	·
Cc1nc(N2CCCCC2C)c2c(C)c(C(=O)Nc3cccc(C(F)(F)F)c3)sc2n1 (stereo unspecified)	1.1	-5.5	-2.7	75.5*	8.5	19.1	1.6	5.5
COc1ccc(Nc2oc(COc3ccc(OC)cc3)nc2C#N)cc1	-0.1	-14.6	-6.1	52.0*	13.7	19.6	-0.5	9.0
COc1ccc(-c2ccc(C(=O)Nc3cccc(C(F)(F)F)c3)c3occc23)c(C)c1	·	·	4.2	42.9*	·	9.3	-1.6	-12.5
S=C(NCc1cccnc1)Nc1ccc(Oc2ccc(Cl)cc2)cc1	7.4	-4.0	0.7	45.5*	11.2	21.8	-1.8	-10.0
